Hits are enriched below; roughly 0.79% of the tested compounds scored in any of these assays.
bIAP act: bovine intestinal alkaline phosphatase activators, primary screen, biochemical, bovine IAP, CDP-star luminescence; alkaline phosphatase, intestinal [Bos taurus]; purified bovine IAP, 30 min; active compounds read high; fold of DMSO-control signal, blank-subtracted; activation factor at 20 µM; hit rate 0.17% among 200,000; AID 1016, 2008;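 active means activation factor of 2 or more at 20 µM, a signal rise over negative controls twice the positive control's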
hIAP inh: human IAP inhibitors, primary screen, biochemical, luminescence, uHTS; purified IAP, CDP-Star luminescence, 30 min; AID 2544, 2010; inhibition, % at 10 µM; Intestinal-type alkaline phosphatase (Homo sapiens), P09923; hit rate 0.12% among 330,000;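 active means inhibition reaching a set limit with compound at 10 µM in the primary screen, cut at about 35% in these data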;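 further: plate controls were DMSO wells with enzyme for no effect and no-enzyme buffer wells for full effect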
Target sequence (P09923 whole entry, looked up): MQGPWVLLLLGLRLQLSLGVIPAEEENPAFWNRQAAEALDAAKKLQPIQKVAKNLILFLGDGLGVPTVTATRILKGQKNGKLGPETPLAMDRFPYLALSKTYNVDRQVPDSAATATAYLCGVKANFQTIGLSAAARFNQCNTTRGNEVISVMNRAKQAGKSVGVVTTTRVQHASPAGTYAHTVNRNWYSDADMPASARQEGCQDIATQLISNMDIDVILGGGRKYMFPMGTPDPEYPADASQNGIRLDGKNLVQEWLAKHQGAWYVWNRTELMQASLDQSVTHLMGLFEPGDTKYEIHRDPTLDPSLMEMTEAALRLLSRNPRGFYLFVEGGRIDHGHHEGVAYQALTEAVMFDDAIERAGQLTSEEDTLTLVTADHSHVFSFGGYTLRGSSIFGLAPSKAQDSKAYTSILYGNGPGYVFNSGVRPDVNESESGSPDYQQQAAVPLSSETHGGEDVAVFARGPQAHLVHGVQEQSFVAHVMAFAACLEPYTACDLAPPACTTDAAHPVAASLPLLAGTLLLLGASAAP
bIAP inh: bovine intestinal alkaline phosphatase inhibitors, primary screen, selectivity assay for TNAP inhibitor project, biochemical, bovine IAP, CDP-star luminescence. alkaline phosphatase, intestinal [Bos taurus]. purified bovine IAP, 30 min. inhibition, % at 20 µM. 190,000 tested, under 10 active;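 active means over 50% inhibition of intestinal alkaline phosphatase at 20 µM in the single-dose screen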
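System: Purified bovine intestinal alkaline phosphatase (IAP) enzyme | Input: IAP diluted 1/65,000,000 in the well | Also added: CDP-star chemiluminescent phosphatase substrate, 30 µM final | Dosing: 20 µM single dose | Times: Enzyme reaction for 30 min at room temperature | Detection: Luminescence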
mIAP act: activators of mouse IAP, primary screen, biochemical, luminescence, uHTS; intestinal alkaline phosphatase [Mus musculus]; muIAP, CDP-Star luminescence, 30 min; active compounds read high; 1 = vehicle-only enzyme signal, 0 = enzyme-free wells; activation factor at 10 µM; hit rate 0.24% among 330,000;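 active means activation factor of at least 2 at 20 µM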
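System: Mouse IAP enzyme | Also added: CDP-Star substrate | Dosing: Compounds dispensed in DMSO | Schedule: 30 min enzyme-substrate-compound incubation at room temperature | Technique: Chemiluminescence readout | Control set: DMSO-only wells and no-enzyme negative control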
mIAP inh: inhibitors of mouse IAP, primary screen, biochemical, luminescence, uHTS; intestinal alkaline phosphatase [Mus musculus]; purified mouse IAP, CDP-Star luminescence, 30 min; inhibition, % at 10 µM; hit rate 0.2% among 330,000; AID 2806, 2010;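 active means inhibition of at least 40% at 10 µM in the primary screen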;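 further: plate controls were DMSO with enzyme for no effect and no enzyme wells for full effect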
hIAP activ: human IAP activators, primary screen, biochemical, luminescence, uHTS; Intestinal-type alkaline phosphatase (Homo sapiens), P09923; purified human IAP, CDP-Star luminescence, 30 min; active compounds read high; 1 = vehicle-only enzyme, 0 = enzyme-free background; hit rate 0.16% among 330,000; activation factor at 10 µM; AID 2524, 2010;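 active means activation factor of the enzyme at least 2-fold when tested at 20 µM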
Numbers without * were called inactive; i = inactive; . = not tested or not shown.

SMILES | bIAP act | hIAP inh | bIAP inh | mIAP act | mIAP inh | hIAP activ
CC(=O)n1cc(N(C(=O)CCl)c2ccc([N+](=O)[O-])cc2)c2ccccc21 | . | -12 | . | 0.95 | 5 | 1.1
O=C(/C=C/c1ccco1)N(c1ccccn1)c1ccccn1 | 1 | -5 | -1 | 0.55 | 45* | 1.1
N#C/C(=C(/O)COC(=O)CSc1ccc2ccccc2c1)c1nc2ccccc2[nH]1 | 0.6 | -143 | 43 | 0.78 | 22 | 2.4*
Cc1cccc(C)c1NC(=O)CN(C)C(=O)C1CC(=O)N(c2cccc3ccccc23)C1 (stereo unspecified) | . | -9 | . | 1.1 | -14 | 1.1
Cc1c(C)n(Cc2ccccc2)c2ccc(C(=O)OCCCN(C)C)cc12 | 2.2* | 3 | -120 | 1.1 | -9 | 0.97
CC1CCCCC12NC(=O)N(CC(=O)N1CCc3ccccc3C1)C2=O (stereo unspecified) | . | -3 | . | 1.1 | -13 | 1
C=CCNC(=O)C(=O)NCC1CCCN1S(=O)(=O)c1cccs1 (stereo unspecified) | . | 0 | . | 1 | 0 | 1
COc1cccc(NC(=S)NC2CC3CCCC(C2)N3C2CCCC2)c1 (stereo unspecified) | 1.2 | -24 | -22 | 1.3 | -30 | 1.2
COc1ccc(C2CC(c3ccc(C(F)(F)F)cc3)=NN2c2ccc(S(N)(=O)=O)cc2)cc1 (stereo unspecified) | . | . | . | 1.7 | -74 | .
CCOC(=O)c1ccc(NC(=O)NC2CCN(CC(=O)NCc3ccc4c(c3)OCO4)CC2)cc1 | 1.2 | -3 | -24 | 2.3* | -127 | 1
COc1cc(C)ccc1OCc1cc(C(=O)N2CCC(c3ccc(F)cc3)C2)no1 (stereo unspecified) | . | 2 | . | 0.95 | 5 | 0.98
Oc1ccccc1/C=N/Nc1cccc2cccnc12 | 2.7* | 1 | -173 | 0.82 | 18 | 0.99
C#CCOCCOCCOCCNc1nc(N2CCN(C(=O)CCCCCCCCCCNC(=O)[C@H](CCCCN)n3cc(CCCC(=O)O)nn3)CC2)nc(N2CCN(C(=O)CCCCCCCCCCNC(=O)[C@@H]([C@H](C)O)n3cc(C)nn3)CC2)n1 | . | -5 | . | 1.2 | -19 | 1
COc1ccc(-c2cc(NCc3ccccn3)n3ncnc3n2)cc1 | 7.4* | 2 | i | 1.8 | -81 | 0.98
S=C(NCc1ccc(Cl)cc1)Nc1ccccc1 | 1.1 | 8 | -8 | 1.3 | -31 | 0.92
Cc1cccc(OCCCCCn2ccnc2)c1C | 3* | 0 | -202 | 1.1 | -6 | 1
CC(C)CNC(=S)NC(=O)c1csc([N+](=O)[O-])c1 | . | -18 | . | 0.89 | 11 | 1.2
Cc1cc2cc(CNC(=S)NCc3ccccc3)ccc2n1C | 0.9 | -4 | 7 | 2.3* | -129 | 1
COc1ccc(OC)c(NC(=S)NCCCN2CCOCC2)c1 | 2.4* | 1 | -140 | 1.1 | -9 | 0.99
CC(=O)O[C@@H]1[C@@]2(C)O[C@H]2CC[C@]23O[C@H]2[C@H](OC3=O)C2=C(C)C(=O)O[C@@]21O | 1 | -7 | 3 | 1.1 | -7 | 1.1
Cc1ccccc1-c1ccc(C(=O)Nc2cccc(F)c2)o1 | 3.5* | -3 | -246 | 1 | -1 | 1
Cc1noc(C)c1C(=O)Nc1ccc(S(=O)(=O)N2CCCCC2)cc1 | . | -29 | . | 0.99 | 1 | 1.3
COc1cccc(OCCNC(=O)Nc2cc(F)c(F)cc2Cl)c1 | 1.1 | -13 | -10 | 2.3* | -133 | 1.1
O=C(COC(=O)c1ccc(S(=O)(=O)NCc2ccco2)cc1)Nc1ccccc1OC(F)F | 2.4* | -6 | -136 | 0.9 | 10 | 1.1
N#C/C(=C/c1ccc(N2CCCCC2)o1)C(=O)Nc1ccc(Cl)cc1 | 0.8 | 38* | 25 | 0.77 | 23 | 0.62
